Assay outcomes from PubChem.
Hits are enriched below; roughly 12% of the tested compounds scored in any of these assays.
Wee1 degr inh: human Wee1 degradation inhibition, primary screen. reporter increase, % at 5 µM. HeLa Luc-Wee1K328M stability, luciferase luminescence; 100% = proteasome inhibitor MG132 effect. 1.2% of 220,000 active;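 active = activation above the mean of all tested compounds plus 3 SD, set per screening run, cut at about 8.8% in these data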;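 note: cells exposed to compound for 20 h before luminescence read; 0% = DMSO alone and 100% = MG132 at 30 µM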
Target sequence (P30291 whole entry K328M): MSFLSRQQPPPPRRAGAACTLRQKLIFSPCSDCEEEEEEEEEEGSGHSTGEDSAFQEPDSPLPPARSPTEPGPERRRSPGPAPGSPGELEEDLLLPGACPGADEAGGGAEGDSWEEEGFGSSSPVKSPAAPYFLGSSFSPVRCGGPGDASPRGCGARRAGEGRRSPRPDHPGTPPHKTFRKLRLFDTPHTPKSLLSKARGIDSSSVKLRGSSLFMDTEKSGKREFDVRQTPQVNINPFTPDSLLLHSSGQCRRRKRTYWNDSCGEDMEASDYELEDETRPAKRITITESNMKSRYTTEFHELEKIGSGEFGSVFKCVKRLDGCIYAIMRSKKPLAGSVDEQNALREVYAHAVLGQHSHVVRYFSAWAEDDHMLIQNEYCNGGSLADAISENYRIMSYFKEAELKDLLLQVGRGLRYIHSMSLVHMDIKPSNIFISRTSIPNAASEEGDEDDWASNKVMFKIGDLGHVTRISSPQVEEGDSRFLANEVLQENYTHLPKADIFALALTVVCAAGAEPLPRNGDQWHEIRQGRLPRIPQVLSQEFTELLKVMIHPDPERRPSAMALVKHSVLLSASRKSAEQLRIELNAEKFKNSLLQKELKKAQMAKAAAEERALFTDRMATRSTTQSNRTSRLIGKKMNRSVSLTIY
L major viab: inhibitors of Leishmania major promastigote growth. Leishmania major promastigotes, resazurin fluorescence viability. inhibition, % at 10 µM. 9% of 200,000 active;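 note: promastigotes grown with compound for 44 hours at 28 °C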
Rad51 HR inh: Rad51 (human) homologous recombination inhibition. Q06609. hRad51 DNA strand exchange, fluorescence dequenching. inhibition, % at 10 µM. 0.085% of 200,000 active. AID 1385;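 active = inhibition above 40% at the single screening dose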;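 note: 0% = DMSO control wells and 100% = blanks with heterologous ssDNA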
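material = hRad51 filaments on single-stranded DNA | reagent = Donor/quencher-labelled 47-bp dsDNA substrate | compound = 10 µM final, single point | schedule = strand-exchange reaction 15 min at room temperature | measured by = fluorescein emission 520 nm, excitation 485 nm | read-out basis = % inhibition versus plate control and blank means | benchmarks = plate controls and plate blanks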
CHOP inhibitor: CHOP inhibition in unfolded protein response. CHO-K1 CHOP-promoter luciferase, tunicamycin-induced, 15-18 h. inhibition, % at 10 µM. 3.8% of 220,000 active;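 active = compounds that reduced the stress-induced luciferase reporter signal by more than about 70% of percent inhibition, limit read from the data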;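 note: 0% = tunicamycin plus vehicle and 100% = wells without tunicamycin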
PKD1 kinase inh: PKD1 (human) kinase inhibition; Q15139; AID 797; PKD1 kinase fluorescence polarization assay; inhibition, % (test concentration not listed); 0.056% of 200,000 active
Arbovirus inh: blocks arbovirus infection; 0.37% of 200,000 active; arbovirus infection cell-based antiviral screen; inhibition, % at 10 µM; AID 1251; in the data active = inhibition above about 30%
* = called active by the depositor; . = not tested or not shown. Cut-off read from the data, not from the text of the source, unless noted: active = inhibition above about 50%; inactive = the rest.

SMILES	Wee1 degr inh	L major viab	Rad51 HR inh	CHOP inhibitor	PKD1 kinase inh	Arbovirus inh
CCn1nc(-c2ccccc2)nc2c(=O)n(C)c(=O)nc1-2	0	14	-31	108*	6	0
CCOC(=O)C1(CCOc2ccccc2)CCN(C2Cc3ccccc3C2)CC1	-5	88*	10	26	7	-14
CC(Cc1ccccc1Sc1ccccc1)N(C)C (centres undefined)	1	100*	.	5	-2	-22
CCN(CC)CCCN=C(C)c1c(O)n(C2CCCCC2)c(=O)[nH]c1=O	0	93*	-13	6	-5	3
CCN(CC)CCCOC(=O)C(OC)(c1ccccc1)c1ccccc1	-2	100*	-4	-4	0	-10
CCCNC(=O)c1c(N)n(Cc2ccc3c(c2)OCO3)c2nc3ccccc3nc12	-1	0	-6	75*	-3	-8
CN1CCN(c2ccc([N+](=O)[O-])c(N/N=C3\CN4CCC3CC4)c2)CC1	-2	92*	13	7	-4	-7
CC(Cc1ccccc1Sc1ccc(O)cc1)N(C)C (centres undefined)	-2	101*	3	44	-3	-25
O[C@@H]1CCCN2CCc3c([nH]c4ccccc34)[C@H]12	.	.	1	.	.	.
NC(Cc1ccc(N(CCCl)CCCl)cc1)C(=O)O (centres undefined)	.	.	.	-8	.	.
Oc1ccc2c3c1O[C@H]1[C@@H](O)CC[C@@]4(O)C(C2)N(CC2CCC2)CCC314 (some centres undefined)	.	.	.	-8	.	.
O=C1/C(=C/c2cc([N+](=O)[O-])ccc2Cl)N2CCC1CC2	-1	74*	-3	-20	-1	1
CCCCCn1c(=O)c(C(=O)NCc2ccco2)c(O)c2ccccc21	-1	6	4	32	-10	-3
COC(=O)c1c(N)n(Cc2ccc(OC)cc2)c2nc3ccccc3nc12	0	52*	5	26	-5	7
O=C1/C(=C\c2cc3c(cc2Cl)OCO3)N2CCC1CC2	-1	73*	.	13	-10	-5
CCOC(=O)c1c(N)n(Cc2ccc(OC)cc2)c2nc3ccccc3nc12	0	96*	-1	5	7	1
N[C@@H]1CCCC[C@H]1N.O=C(O)C(=O)O.[Pt]	.	.	7	.	.	.
CN1C(=O)C2C[C@@]3(Br)c4ccccc4N(OOSc4ccccc4)[C@H]3N2C(=O)[C@@H]1Cc1ccccc1 (some centres undefined)	.	.	-8	.	.	.
O=C1C(=O)c2ccccc2-c2ccccc21	3	100*	3	107*	-2	-34
O=C(COC(=O)c1cccc(O)c1)Nc1ccc(Cl)cc1C(=O)c1ccccc1	-1	-2	3	80*	-6	6
O=Cc1cn(Cc2cccc(F)c2)c2ccccc12	-1	59*	-1	0	-15	2
CC(C)[C@]12O[C@H]1[C@@H]1O[C@]13[C@]1(O[C@H]1C[C@H]1C4=C(CC[C@@]13C)C(=O)OC4)[C@@H]2O	-4	.	-6	103*	.	-1
COc1cc(O)c(C(=O)O)c(-c2cc(O)c(O)cc2C)c1	.	.	6	-25	.	.
CN1/C(=C\C=Nc2ccccc2)C(C)(C)c2ccccc21	2	98*	8	31	0	15
O=C1NC(=O)C(=Cc2ccc(N3CCOCC3)cc2)C(=O)N1	-1	-2	-4	14	-4	8
SMILES	Wee1 degr inh	L major viab	Rad51 HR inh	CHOP inhibitor	PKD1 kinase inh	Arbovirus inh
COc1ccc(C(=O)N2CCOCC2)cc1S(=O)(=O)N1CCC(C)CC1	4	-4	2	33	-12	-2
COc1ccccc1CCNC1CCC(C(C)(C)C)CC1 (centres undefined)	-3	100*	-3	67	-1	22
CN(C)C(Cc1ccccc1)C(=O)c1ccccc1 (centres undefined)	0	-1	4	12	-2	10
CCOC(C(=O)OCC(O)CN(CC)CC)(c1ccccc1)c1ccccc1 (centres undefined)	-2	100*	-1	22	-10	-13
CCCCCn1c(=O)c(C(=O)Nc2ccccc2S(N)(=O)=O)c(O)c2ccccc21	-2	96*	9	82*	1	-11
CC1=C(C/C(C)=C/c2ccccc2)/C(=C/CO)[C@H](O)[C@](C)(O)C12CC2	.	.	7	.	.	.
CN[C@@H](C)[C@H](O)c1ccccc1	.	.	.	13	.	.
Cc1ccc(CN2C(=O)CN=C(c3ccccc3)c3ccccc32)cc1	1	57*	0	23	-7	-17
CN1CCN(c2ccc(S(C)(=O)=O)cc2[N+](=O)[O-])CC1	1	54*	8	-10	0	3
CCCCCCn1c(=O)c(C(=O)Nc2nnc(C)s2)c(O)c2ccccc21	2	4	9	52	1	15
O=C1NC(=O)N(c2ccc3c(c2)OCO3)C(=O)/C1=C/c1ccsc1	0	0	-6	9	3	4
CCN(CC)S(=O)(=O)c1cc(NC(=O)C(C)N2CC=C(c3ccccc3)CC2)ccc1C (centres undefined)	-3	13	-1	28	0	10
C[C@@H]1C(=O)O[C@@H]2[C@H](O)C34[C@@H]5OC(=O)C3(O[C@H]3OC(=O)[C@H](O)C34[C@H](C(C)(C)C)[C@H]5O)[C@@]12O (some centres undefined)	2	-8	7	4	3	6
COc1ccc2c(c[n+](C)c3c4cc5c(cc4ccc23)OCO5)c1OC	.	.	.	-25	.	.
O=P1(Oc2ccccc2)OCCCS1 (centres undefined)	2	.	7	10	.	.
CCOC(=O)C(C)(CC)NC(=O)CSP(=S)(OCC)OCC (centres undefined)	-2	1	4	30	-6	0
Cc1ccc(S(=O)(=O)N(C)C/N=C(\N)N[N+](=O)[O-])cc1	1	-4	5	15	2	16
Cc1cccc(OP(=O)(NCc2ccccc2)Oc2cccc(C)c2)c1	0	8	7	65	7	-48
COCCOC(=O)c1c(N)n(Cc2ccc(OC)cc2)c2nc3ccccc3nc12	0	89*	-6	11	2	-10
O=C(CNC(=O)c1cccc(Cl)c1)Nc1ccc(Br)cc1C(=O)c1ccccc1	1	59*	-1	56	-9	-29
CCOP(=O)(OCC)C(Cc1ccccc1)NC(C)=O (centres undefined)	-1	.	.	11	.	.
C=C(C)[C@H]1CN[C@H](C(=O)O)[C@H]1CC(=O)O	.	.	3	-5	.	.
Cc1ccc(C2=CCNCC2)cc1	-1	-12	-2	9	1	2
